Measurements as given in ChEMBL document CHEMBL4330056, “Synthesis and Cytotoxic and Antiviral Profiling of Pyrrolo- and Furo-Fused 7-Deazapurine Ribonucleosides” (J Med Chem, 2018).
Activity calls are given as the source filed them. The rule behind the calls is not given here.

Key:
dengue virus type 2 = assay: Antiviral activity against Dengue virus 2 Thailand/16681/84 infected in African green monkey Vero cells assessed as inhibition of virus replication incubated for 3 days by fluorescence microscopy; assay type: functional, organism-based
HeLa S3 = assay: Antiproliferative activity against human HeLaS3 cells after 72 hrs by XTT assay; assay type: functional, cell-based; settings: HeLa S3, 72 h
MRC5 = assay: Antiproliferative activity against human MRC5 cells after 3 days by MTS assay; settings: MRC5, 72 h
[1] = Antiproliferative activity against human CEM-DNR-bulk cells after 3 days by MTS assay; settings: 72 h
BJ = assay: Antiproliferative activity against human BJ cells after 3 days by MTS assay; settings: 72 h
HCT-116 [2] = assay: Antiproliferative activity against human HCT116 cells after 3 days by MTS assay; assay type: functional, cell-based; settings: HCT-116, 72 h
Human orthopneumovirus = assay: Antiviral activity against Human respiratory syncytial virus A2 infected in Hep2 cells assessed as reduction in virus-induced cytopathic effect incubated for 4 days by CellTiter-Glo viability reagent based assay; assay type: functional, organism-based
Hepatitis C virus [3] = assay: Antiviral activity against Hepatitis C virus genotype 2a infected in human Huh-luc replicon cells after 3 days by luciferase assay; assay type: functional, organism-based, Hepacivirus hominis; settings: subtype 2a, 72 h
[4] = Cytotoxicity against human Hep2 cells assessed as reduction in cell viability after 3 days by CellTiter-Glo assay; assay type: cell-based; settings: HEp-2 cells
Coxsackievirus B3 = assay: Antiviral activity against Human coxsackie B3 Nancy infected in human HeLa cells assessed as inhibited virus-induced cytopathic effect incubated for 2 days by XTT assay; assay type: functional, organism-based
Adenosine kinase [5] = target: T1, Adenosine kinase (Homo sapiens, UniProt P55263); assay: Substrate activity at recombinant human ADK assessed as compound phosphorylation at 50 uM after 20 mins in presence of [3H]-adenosine by UPLC; assay type: ADME
HepG2 = assay: Antiproliferative activity against human HepG2 cells after 72 hrs by XTT assay; assay type: functional, cell-based; settings: HepG2, 72 h
A549 = assay: Antiproliferative activity against human A549 cells after 3 days by MTS assay; assay type: functional, cell-based; settings: A549, 72 h
Human alphaherpesvirus 1 = assay: Antiviral activity against human herpesvirus 1 HF infected in African green monkey Vero cells assessed as inhibited virus-induced cytopathic effect incubated for 3 days by XTT assay; assay type: functional, organism-based
HL-60 = assay: Antiproliferative activity against human HL60 cells after 72 hrs by XTT assay; assay type: functional, cell-based; settings: HL-60, 72 h
CCRF-CEM = assay: Antiproliferative activity against human CCRF-CEM cells after 3 days by MTS assay; assay type: functional, cell-based; settings: 72 h
Influenza A virus = assay: Antiviral activity against Influenza A virus (A/Mexico/4108/2009(H1N1)) infected in MDCK cells assessed as inhibited virus-induced cytopathic effect incubated for 2 days by XTT assay; assay type: functional, organism-based
[6] = Antiproliferative activity against human K562-TAX cells after 3 days by MTS assay; assay type: functional, cell-based; settings: 72 h
Hepatitis C virus [7] = assay: Antiviral activity against Hepatitis C virus genotype 1b infected in human Huh-luc replicon cells after 3 days by luciferase assay; assay type: functional, organism-based, Hepacivirus hominis; settings: subtype 1b, 72 h
U2OS = assay: Antiproliferative activity against human U2OS cells after 3 days by MTS assay; assay type: functional, cell-based; settings: 72 h
Adenosine kinase [8] = target: T1, Adenosine kinase; assay: Inhibition of recombinant human ADK using [3H]-adenosine as substrate after 20 mins by TLC scanner-based analysis relative to control
Method in brief: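 ADK inhibition: 50 μM adenosine substrate with 10 μM test compound and 97 ng enzyme, 20 min at 37 °C.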

HCT-116 [9] = assay: Antiproliferative activity against p53 gene knocked out human HCT116 cells after 3 days by MTS assay; assay type: functional, cell-based; settings: HCT-116, 72 h
K562 = assay: Antiproliferative activity against human K562 cells after 3 days by MTS assay; assay type: functional, cell-based; settings: K562, 72 h

T1 sequence (P55263 whole entry): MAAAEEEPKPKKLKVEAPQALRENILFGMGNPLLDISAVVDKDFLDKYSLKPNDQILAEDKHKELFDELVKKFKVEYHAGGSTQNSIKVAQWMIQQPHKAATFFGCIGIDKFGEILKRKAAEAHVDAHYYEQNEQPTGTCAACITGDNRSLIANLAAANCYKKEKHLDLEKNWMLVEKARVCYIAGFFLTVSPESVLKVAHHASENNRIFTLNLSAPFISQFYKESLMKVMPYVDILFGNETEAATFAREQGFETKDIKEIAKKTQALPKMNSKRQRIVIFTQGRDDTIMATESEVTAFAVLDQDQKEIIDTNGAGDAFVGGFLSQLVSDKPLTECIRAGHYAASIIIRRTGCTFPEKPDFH

Row | Structure (SMILES) | Activity (dengue virus type 2) | IC50 (HeLa S3) [µM] | IC50 (MRC5) [µM] | IC50 [1] [µM] | IC50 (BJ) [µM] | IC50 (HCT-116 [2]) [µM] | Activity (Human orthopneumovirus) | EC50 (Hepatitis C virus [3]) [µM] | CC50 at 72 h [4] [µM] | Activity (Coxsackievirus B3) | Activity (Adenosine kinase [5]) [%] | IC50 (HepG2) [µM] | IC50 (A549) [µM] | Activity (Human alphaherpesvirus 1) | IC50 (HL-60) [µM] | IC50 (CCRF-CEM) [µM] | Activity (Influenza A virus) | IC50 [6] [µM] | EC50 (Hepatitis C virus [7]) [µM] | IC50 (U2OS) [µM] | other results
1 | Cn1ccc2c3c(Cl)ncnc3n([C@@H]3O[C@H](CO)[C@@H](O)[C@H]3O)c21 | inactive | > 50 | > 50 | > 50 | > 50 | > 50 | inactive | > 44.4 | > 44.4 | inactive | 0 | > 50 | > 50 | inactive | > 50 | > 50 | inactive | > 50 | 36.4 | > 50 | IC50 (Adenosine kinase [8]): > 10 µM; IC50 (HCT-116 [9]): > 50 µM; IC50 (K562): > 50 µM
2 | Nc1ncnc2c1c1occc1n2[C@@H]1O[C@H](CO)[C@@H](O)[C@H]1O | inactive | 1.71 | > 50 | > 50 | > 50 | 48.4 | inactive | 0.33 | > 44.4 | inactive | 75 | 4.51 | > 50 | inactive | 0.51 | > 50 | inactive | 50 | 0.3 | 7.09 | IC50 (Adenosine kinase [8]): > 10 µM; IC50 (HCT-116 [9]): > 50 µM; IC50 (K562): 6.04 µM
3 | Cn1ccc2c1c1c(-c3ccco3)ncnc1n2[C@@H]1O[C@H](CO)[C@@H](O)[C@H]1O | inactive | > 50 | > 50 | > 50 | > 50 | > 50 | inactive | > 44.4 | > 44.4 | inactive | 11 | > 50 | > 50 | inactive | > 50 | > 50 | inactive | > 50 | 0.22 | 7.37 | IC50 (Adenosine kinase [8]): 7.12 µM; IC50 (HCT-116 [9]): > 50 µM; IC50 (K562): > 50 µM
4 | OC[C@H]1O[C@@H](n2c3ccoc3c3c(-c4ccco4)ncnc32)[C@H](O)[C@@H]1O | inactive | > 50 | > 50 | > 50 | > 50 | > 50 | inactive | > 44.4 | > 44.4 | inactive | 34 | > 50 | > 50 | inactive | 2.55 | 0.45 | inactive | 7.01 | 0.17 | 4.21 | IC50 (Adenosine kinase [8]): 3.94 µM; IC50 (HCT-116 [9]): > 50 µM; IC50 (K562): 7.03 µM
5 | OC[C@H]1O[C@@H](n2c3ccoc3c3c(-c4ccoc4)ncnc32)[C@H](O)[C@@H]1O | inactive | 13.1 | > 50 | > 50 | 0.52 | 12.1 | inactive | > 44.4 | > 44.4 | inactive | 38 | 6.71 | > 50 | inactive | 1.92 | 0.21 | inactive | 9.78 | 0.78 | 0.64 | IC50 (Adenosine kinase [8]): > 10 µM; IC50 (HCT-116 [9]): 10.7 µM; IC50 (K562): 0.42 µM
6 | CSc1ncnc2c1c1ccn(C)c1n2[C@@H]1O[C@H](CO)[C@@H](O)[C@H]1O | inactive | > 50 | > 50 | 28.2 | > 50 | 35.9 | inactive | 17 | 36.8 to 44 | inactive | 0 | > 50 | > 50 | inactive | > 50 | 25.5 | inactive | 30 | 5.98 | 27.4 | IC50 (Adenosine kinase [8]): > 10 µM; IC50 (HCT-116 [9]): > 50 µM; IC50 (K562): 18 µM
7 | CN(C)c1ncnc2c1c1ccn(C)c1n2[C@@H]1O[C@H](CO)[C@@H](O)[C@H]1O | inactive | > 50 | > 50 | > 50 | > 50 | > 50 | inactive | > 44.4 | > 44.4 | inactive | 0 | > 50 | > 50 | inactive | > 50 | > 50 | inactive | > 50 | > 44.4 | > 50 | IC50 (Adenosine kinase [8]): > 10 µM; IC50 (HCT-116 [9]): > 50 µM; IC50 (K562): > 50 µM
8 | CN(C)c1ncnc2c1c1occc1n2[C@@H]1O[C@H](CO)[C@@H](O)[C@H]1O | inactive | > 50 | > 50 | > 50 | > 50 | > 50 | inactive | > 44.4 | > 44.4 | inactive | 7 | > 50 | > 50 | inactive | > 50 | > 50 | inactive | > 50 | > 44.4 | > 50 | IC50 (Adenosine kinase [8]): > 10 µM; IC50 (HCT-116 [9]): > 50 µM; IC50 (K562): > 50 µM
9 | Cn1ccc2c1c1c(Cl)ncnc1n2[C@@H]1O[C@H](CO)[C@@H](O)[C@H]1O | inactive | 0.57 | 50 | 50 | 1.2 | 0.17 | inactive | 0.06 | > 44.4 | inactive | 77 | 0.16 | 2.99 | inactive | 0.06 | 0.06 | inactive | 50 | 0.37 | 0.62 | IC50 (Adenosine kinase [8]): > 10 µM; IC50 (HCT-116 [9]): 0.15 µM; IC50 (K562): 0.18 µM
